In ChEMBL document CHEMBL4020843, “Ligand-Based NMR Study of C-X-C Chemokine Receptor Type 4 (CXCR4)-Ligand Interactions on Living Cancer Cells” (J Med Chem, 2018):
Active and inactive are the calls of the source. The rule behind the calls is not given here. Residues, ends and D or L forms follow the SMILES beside them.

What was measured:
[1] = biological target: T1, C-X-C chemokine receptor type 4 (Homo sapiens, UniProt P61073); assay: Antagonist activity at CXCR4 in human CCRF-CEM cells assessed as inhibition of PE-conjugated 12G5 antibody binding; type: cell-based
In short: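 CCRF-CEM cells (5 × 10^5) preincubated 30 min at 37 °C, 5% CO2 with peptide at 0.01, 0.1, 1 and 10 µM in PBS plus 0.2% BSA and 0.1% NaN3. Then labeled 30 min with PE anti-CXCR4 antibody clone 12G5. IC50 taken as concentration reducing 12G5 binding by 50%, reported as mean ± SD.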

Cricetulus griseus = species: Cricetulus griseus; assay: Binding affinity to CHO cell membranes assessed as signal to noise ratio by STD-NMR method
In short: (§1)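 Pellet of 20 x 10^6 intact cells (CCRF-CEM, CXCR4-null CHO or CXCR4-stably transfected CHO) resuspended in 450 µL PBS pH 7.4 plus 50 µL 2H2O. Peptide added for STD, WaterLOGSY or trNOESY 1H NMR. Spectra of peptide alone and of cells alone acquired as reference. Competition run by adding plerixafor to the indicated concentration (0.010–0.100 mM in STD). STD/WaterLOGSY read as signal-to-noise ratio.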

[2] = biological target: T1, C-X-C chemokine receptor type 4; assay: Binding affinity to CXCR4 (unknown origin) expressed in CHO cell membranes assessed as signal to noise ratio by STD-NMR method; in short: as §1
[3] = biological target: T1, C-X-C chemokine receptor type 4; assay: Binding affinity to CXCR4 in human CCRF-CEM cell membranes assessed as signal to noise ratio in presence of 0.1 mM plerixafor by STD-NMR method; in short: as §1
Plasma [4] = assay: Drug metabolism in human plasma assessed as [Cys-Arg-Phe-Phe-Cys]-COOH metabolite formation after 15 to 30 mins by ESI-RP-HPLC analysis; type: ADME, cell-free
In short: (§2)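 Peptide in sterile water mixed with 90% human serum and incubated at 37 °C. Aliquots taken at 0, 15, 30, 60 and 120 min, precipitated with ACN/0.1% TFA and centrifuged (12 000 rpm, 15 min, 4 °C). Supernatant analysed by RP-HPLC with a 10–90% ACN (0.1% TFA) gradient over 20 min. Relative peptide level taken from A230 peak integration.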

[5] = biological target: T1, C-X-C chemokine receptor type 4; assay: Binding affinity to CXCR4 in human CCRF-CEM cell membranes in presence of plerixafor by WaterLOGSY-NMR method; in short: as §1
[6] = biological target: T1, C-X-C chemokine receptor type 4; assay: Binding affinity to CXCR4 in human CCRF-CEM cell membranes by WaterLOGSY-NMR method; in short: as §1
[7] = Half life in human plasma by HPLC analysis; type: ADME, cell-free; in short: as §2
[8] = biological target: T1, C-X-C chemokine receptor type 4; assay: Binding affinity to CXCR4 in human CCRF-CEM cell membranes assessed as signal to noise ratio in presence of 0.02 mM plerixafor by STD-NMR method; in short: as §1
[9] = biological target: T1, C-X-C chemokine receptor type 4; assay: Binding affinity to CXCR4 in human CCRF-CEM cell membranes assessed as signal to noise ratio in presence of 0.05 mM plerixafor by STD-NMR method; in short: as §1
[10] = biological target: T1, C-X-C chemokine receptor type 4; assay: Binding affinity to CXCR4 in human CCRF-CEM cell membranes assessed as signal to noise ratio in presence of 0.01 mM plerixafor by STD-NMR method; in short: as §1
[11] = Stability in human CCRF-CEM cells up to 2 hrs by NMR spectral analysis; type: ADME, cell-based
[12] = biological target: T1, C-X-C chemokine receptor type 4; assay: Binding affinity to CXCR4 in human CCRF-CEM cell membranes assessed as signal to noise ratio by STD-NMR method; in short: as §1
[13] = Stability in human CCRF-CEM cells up to 6 hrs by NMR spectral analysis; type: ADME, cell-based
Plasma [14] = assay: Stability in human plasma up to 120 mins by ESI-RP-HPLC analysis; type: ADME, cell-free; details: 2 h; in short: as §2
Plasma [15] = assay: Drug level in human plasma treated with (4R,7S,10S,13S,16R)-16-((S)-2-((S)-2-amino-5-guanidinopentanamido)propanam(4R,7S,10S,13S,16R)-16-((S)-2-((S)-2-amino-5-guanidinopentanamido)propanamido)-7,10-dibenzyl-13-(3-guanidinopropyl)-6,9,12,15-tetraoxo-1,2-dithia-5,8,11,14-tetraazacycloheptadecane-4-carboxylic acid after 15 to 30 mins by ESI-RP-HPLC analysis; type: ADME, cell-free; in short: as §2

T1 sequence (P61073 whole entry): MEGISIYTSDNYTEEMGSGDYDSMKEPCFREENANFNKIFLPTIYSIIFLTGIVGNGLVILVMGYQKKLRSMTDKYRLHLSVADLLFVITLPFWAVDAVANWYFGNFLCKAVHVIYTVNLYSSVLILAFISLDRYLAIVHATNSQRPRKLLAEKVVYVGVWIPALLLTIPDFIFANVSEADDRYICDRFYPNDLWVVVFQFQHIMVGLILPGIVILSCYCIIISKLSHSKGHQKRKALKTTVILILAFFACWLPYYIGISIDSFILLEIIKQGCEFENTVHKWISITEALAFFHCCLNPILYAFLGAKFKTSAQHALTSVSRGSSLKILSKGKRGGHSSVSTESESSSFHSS

In the case of C[C@H](NC(=O)CCCNC(=N)N)C(=O)N[C@H]1CSSC[C@@H](C(=O)O)NC(=O)[C@H](Cc2ccccc2)NC(=O)[C@H](Cc2ccccc2)NC(=O)[C@H](CCCNC(=N)N)NC1=O (HELM PEPTIDE1{[N=C(N)NCCCC(=O)[*:2]].A.C.R.F.F.C}$PEPTIDE1,PEPTIDE1,3:R3-7:R3$$$V2.0), the IC50 [1] is reported as greater than 10 µM.

Work on C[C@H](NC(=O)c1ccc(NC(=N)N)cc1)C(=O)N[C@H]1CSSC[C@@H](C(=O)O)NC(=O)[C@H](Cc2ccccc2)NC(=O)[C@H](Cc2ccccc2)NC(=O)[C@H](CCCNC(=N)N)NC1=O (HELM PEPTIDE1{[N=C(N)Nc1ccc(C(=O)[*:2])cc1].A.C.R.F.F.C}$PEPTIDE1,PEPTIDE1,3:R3-7:R3$$$V2.0) yielded an IC50 [1] greater than 10 µM.

In the case of C[C@@H]1NC(=O)[C@H](Cc2ccccc2)NC(=O)[C@@H](NC(=O)[C@H](CCCNC(=N)N)NC(=O)[C@@H](N)Cc2ccccc2)CSSC[C@@H](C(=O)O)NC(=O)[C@H](CCCNC(=N)N)NC1=O (HELM PEPTIDE1{F.R.C.F.A.R.C}$PEPTIDE1,PEPTIDE1,3:R3-7:R3$$$V2.0), the IC50 [1] is reported as greater than 10 µM, the Ratio (Cricetulus griseus) is reported as 11.7 and the Ratio [2] is reported as 10.2.

For C[C@H](NC(=O)[C@@H](N)CCCNC(=N)N)C(=O)N[C@H]1CSSC[C@@H](C(=O)O)NC(=O)[C@H](Cc2ccccc2)NC(=O)[C@H](Cc2ccccc2)NC(=O)[C@H](CCCNC(=N)N)NC1=O, the Ratio [3] was 5.9, the Drug metabolism (Plasma [4]) was “Metabolite_Detected” and the Activity [5] was “inactive”. For the same compound, the Activity [6] was “Active”, the half-life [7] was 22 min and the Ratio [8] was 6.3. The Ratio [9] was 6.1, the Ratio [10] was 7.2 and the Stability [11] was “Unstable”. The Ratio [12] was 13.3.

For CC(=O)N[C@@H](CCCNC(=N)N)C(=O)N[C@@H](C)C(=O)N[C@H]1CSSC[C@@H](C(=O)O)NC(=O)[C@H](Cc2ccccc2)NC(=O)[C@H](Cc2ccccc2)NC(=O)[C@H](CCCNC(=N)N)NC1=O (HELM PEPTIDE1{[ac].R.A.C.R.F.F.C}$PEPTIDE1,PEPTIDE1,4:R3-8:R3$$$V2.0), the Activity [6] was “Active”.

C[C@H](NC(=O)C1CCN(C(=N)N)CC1)C(=O)N[C@H]1CSSC[C@@H](C(=O)O)NC(=O)[C@H](Cc2ccccc2)NC(=O)[C@H](Cc2ccccc2)NC(=O)[C@H](CCCNC(=N)N)NC1=O (HELM PEPTIDE1{[N=C(N)N1CCC(C(=O)[*:2])CC1].A.C.R.F.F.C}$PEPTIDE1,PEPTIDE1,3:R3-7:R3$$$V2.0) gave an IC50 [1] greater than 10 µM.

Compound C[C@H](NC(=O)[C@H](N)CCCNC(=N)N)C(=O)N[C@H]1CSSC[C@@H](C(=O)O)NC(=O)[C@H](Cc2ccccc2)NC(=O)[C@H](Cc2ccccc2)NC(=O)[C@H](CCCNC(=N)N)NC1=O has an IC50 [1] greater than 10 µM, a Ratio (Cricetulus griseus) of 8.2 and a Ratio [2] of 9.6.

For C[C@H](NC(=O)c1cccc(NC(=N)N)c1)C(=O)N[C@H]1CSSC[C@@H](C(=O)O)NC(=O)[C@H](Cc2ccccc2)NC(=O)[C@H](Cc2ccccc2)NC(=O)[C@H](CCCNC(=N)N)NC1=O (HELM PEPTIDE1{[N=C(N)Nc1cccc(C(=O)[*:2])c1].A.C.R.F.F.C}$PEPTIDE1,PEPTIDE1,3:R3-7:R3$$$V2.0), the IC50 [1] was 3.2 µM, the half-life [7] was greater than 120 min and the Ratio (Cricetulus griseus) was 12.5. The Stability [13] was “Stable”, the Ratio [12] was 10 and the Stability (Plasma [14]) was “Stable”. For the same compound, the Ratio [2] was 35.9.

In the case of N=C(N)NCCC[C@@H]1NC(=O)[C@@H](N)CSSC[C@@H](C(=O)O)NC(=O)[C@H](Cc2ccccc2)NC(=O)[C@H](Cc2ccccc2)NC1=O (HELM PEPTIDE1{C.R.F.F.C}$PEPTIDE1,PEPTIDE1,1:R3-5:R3$$$V2.0), the Drug metabolism (Plasma [15]) is reported as “Metabolite_Detected”.
